Source: ChEMBL document CHEMBL1250458, “Targeting the ICB2 site of the topoisomerase IIalpha promoter with a formamido-pyrrole-imidazole-pyrrole H-pin polyamide” (Bioorg Med Chem, 2010)
pIC50: −log10 of the molar value. Active and inactive are the calls of the source. The rule behind the calls is not given here.

Columns and labels:
[1] = system: B16; test: Cytotoxicity against mouse B16 cells after 72 hrs by MTT assay; type: cell-based; details: B16, 72 h
How it was run: (§1)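 Cells exposed to a compound concentration gradient for 72 h, then MTT added and developed 4 h. Absorbance read; IC50 taken as the concentration giving 50% growth inhibition versus untreated control.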

[2] = system: Nucleic Acid; test: Binding affinity to ICB2 site of topoisomerase 2alpha non-cognate AAATTT by isothermal titration microcalorimetry; type: nucleic-acid assay
How it was run: (§2)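 ITC at 25 °C in PO45 buffer. Compound (100 µM) titrated into 2 µM DNA as 50 injections every 240 s after a 300 s delay. A linear fit was subtracted from the integrated heats to remove non-specific heat, giving ΔH.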

[3] = system: Nucleic Acid; test: Inhibition of nuclear factor Y binding to ICB2 site of topoisomerase 2alpha cognate sequence TACGAT in mouse NIH/3T3 cells at > 3 uM preincubated for 1 hr by electrophoretic mobility shift assay; type: cell-based; details: NIH3T3
[4] = system: Nucleic Acid; test: Binding affinity to ICB2 site of topoisomerase 2alpha cognate sequence ATCGAT assessed as change in melting temperature at 3 uM by thermal denaturation; type: nucleic-acid assay
How it was run: (§3)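 Thermal melting by UV spectrophotometry: DNA hairpin 1 µM with compound 3 µM in PO40 buffer (10 mM phosphate, 12.5 mM Na+, 1 mM EDTA, pH 6.2). ΔTm taken as the difference in Tm between ligand-bound and free DNA.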

[5] = system: Nucleic Acid; test: Binding affinity to ICB2 site of topoisomerase 2alpha cognate sequence TACGAT assessed as change in melting temperature at 3 uM by thermal denaturation; type: nucleic-acid assay; how it was run: as §3
[6] = system: Nucleic Acid; test: Binding affinity to ICB2 site of topoisomerase 2alpha cognate sequence ATCGAT at 1 uM after 30 mins by DNase I footprinting assay; type: nucleic-acid assay
How it was run: (§4)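 DNase I footprinting on a PCR-made radiolabeled 131-bp fragment. The fragment was incubated 30 min at room temperature with drug in TN buffer (10 mM Tris, 10 mM NaCl, pH 7). It was then cleaved 3 min with 0.02 U DNase I in buffer containing Mg2+/Mn2+ (pH 8.0) and stopped on dry ice. Products were resolved on a denaturing 10% polyacrylamide urea gel.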

[7] = system: Nucleic Acid; test: Binding affinity to biotin labeled ICB2 site of topoisomerase 2alpha non-cognate AAATTT by surface plasmon resonance assay; type: nucleic-acid assay
How it was run: (§5)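 SPR at 25 °C with biotinylated DNA hairpins immobilized on a chip, in cacodylic acid buffer pH 6.25 with 0.1 M NaCl. Compound injected at a range of concentrations (up to 4 µM) at 25 µL/min with 400 s dissociation; surface regenerated with glycine pH 2.5. Keq derived from steady-state fits.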

[8] = system: Nucleic Acid; test: Inhibition of nuclear factor Y binding to ICB2 site of topoisomerase 2alpha cognate sequence TACGAT in mouse NIH/3T3 cells at > 3 uM treated after addition of probe by electrophoretic mobility shift assay; type: cell-based; details: NIH3T3
[9] = system: Nucleic Acid; test: Binding affinity to ICB2 site of topoisomerase 2alpha cognate sequence ATCGAT at 6 molar equivalent concentration by circular dichroism spectra analysis; type: nucleic-acid assay
How it was run: (§6)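 CD spectra recorded in a 1 mm cuvette with 2.4 nm bandpass, integration time set as a function of PMT high volts. PO45 buffer (10 mM phosphate, 50 mM Na+, 1 mM EDTA, pH 6.2); run in duplicate.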

[10] = system: Nucleic Acid; test: Binding affinity to ICB2 site of topoisomerase 2alpha cognate sequence TACGAT by circular dichroism spectra analysis; type: nucleic-acid assay; how it was run: as §6
[11] = system: Nucleic Acid; test: Binding affinity to ICB2 site of topoisomerase 2alpha cognate sequence ATCGAT at 2 uM after 30 mins by DNase I footprinting assay; type: nucleic-acid assay; how it was run: as §4
[12] = system: Nucleic Acid; test: Binding affinity to ICB2 site of topoisomerase 2alpha non-cognate AAATTT assessed as change in melting temperature at 3 uM by thermal denaturation; type: nucleic-acid assay; how it was run: as §3
[13] = system: Nucleic Acid; test: Binding affinity to biotinylated ICB2 site of topoisomerase 2alpha cognate sequence ATCGAT by surface plasmon resonance assay; type: nucleic-acid assay; how it was run: as §5
[14] = system: L1210; test: Cytotoxicity against mouse L1210 cells after 72 hrs by MTT assay; type: cell-based; details: L1210, 72 h; how it was run: as §1
[15] = system: Nucleic Acid; test: Binding affinity to ICB2 site of topoisomerase 2alpha cognate sequence TACGAT by isothermal titration microcalorimetry; type: nucleic-acid assay; how it was run: as §2
[16] = system: Nucleic Acid; test: Binding affinity to ICB2 site of topoisomerase 2alpha cognate sequence ATCGAT by isothermal titration microcalorimetry; type: nucleic-acid assay; how it was run: as §2
[17] = system: NIH3T3; test: Inhibition of topoisomerase 2alpha expression in mouse NIH/3T3 cells up to 80 uM after 4 to 24 hrs by Western blotting; type: functional, cell-based
How it was run: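 NIH 3T3 cells held at confluence for 96 h, then treated with compound (40 and 80 µM) for 6 and 24 h. Nuclear extract (50 µg) immunoblotted with polyclonal topoIIα antibody (1:1000), detected by ECL. Lamin A/C used as loading control.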

Activity [2]	ΔTm [4] [°C]	ΔTm [5] [°C]	Activity [6]	Ke [7]	Activity [9]	Activity [10]	Activity [11]	ΔTm [12] [°C]	Ke [13] [×10⁵ /M]	Activity [15]	Activity [16]	SMILES	pIC50 [1]	Activity [3]	Activity [8]	pIC50 [14]	Activity [17]
inactive	6	3	Active	inactive	Active	Active	Active	4	5	Active	Active	CN(C)CCCNC(=O)c1cc(NC(=O)c2nc(NC(=O)c3cc(NC=O)cn3CCOCCOCCn3cc(NC=O)cc3C(=O)Nc3cn(C)c(C(=O)Nc4cc(C(=O)NCCCN(C)C)n(C)c4)n3)cn2C)cn1C	< 4.00	Active	Active	< 4.00	inactive
–	–	–	inactive	–	–	–	Active	–	–	–	–	CN(C)CCCNC(=O)c1cc(NC(=O)c2nc(NC(=O)c3cc(NC=O)cn3C)cn2C)cn1C	–	–	–	–	–
